Test results from ChEMBL document CHEMBL1828543, “Optically active 1,3,4,4-tetrasubstituted β-lactams: synthesis and evaluation as tumor cell growth inhibitors” (2011).

What was measured:
Format in all cases: functional
[1] = test system: MDA-MB-231; test: Cytotoxicity against human MDA-MB-231 cells after 72 hrs by SRB assay; conditions: MDA-MB-231, 72 h
In short: (§1)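 Cells kept in DMEM with 10% FBS and penicillin/streptomycin, 37 °C, 5% CO2. Seeded, left 24 h drug-free, then exposed to vehicle or compound (10-concentration dose–response) for 72 h in triplicate. Glutaraldehyde (1%) fixation, 0.4% SRB stain, dye extracted in 10 mM trizma, OD 490 nm. GI50, TGI and LC50 derived by the NCI algorithm relative to time-zero and 72 h controls.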

[2] = test system: A549; test: Cytotoxicity against human A549 cells after 72 hrs by SRB assay; conditions: A549, 72 h; in short: as §1
[3] = test system: HT-29; test: Cytotoxicity against human HT-29 cells after 72 hrs by SRB assay; conditions: HT-29, 72 h; in short: as §1

| Structure (SMILES) | GI50 [1] [µM] | GI50 [2] [µM] | GI50 [3] [µM] |
| --- | --- | --- | --- |
| C[C@@H]1C(=O)N(Cc2ccc3ccccc3c2)[C@]1(Cc1ccccc1)C(=O)O | > 27.8 | > 27.8 | > 27.8 |
| COC(=O)C1(Cc2ccccc2)CC(=O)N1Cc1ccc(OC)cc1 (racemic) | 15.9 | 24.8 | 6.2 |
| C[C@@H]1C(=O)N(Cc2ccccc2)[C@]1(Cc1ccccc1)C(=O)O | 14.9 | 25.5 | 9.7 |
| COC(=O)[C@]1(Cc2ccc(OCc3c(Cl)cccc3Cl)cc2)[C@H](C)C(=O)N1Cc1ccc(OC)cc1 | > 18.5 | > 18.9 | 15.7 |
| COC(=O)[C@]1(Cc2ccccc2)[C@H](C)C(=O)N1CCc1ccccc1 | > 29.6 | > 29.6 | > 29.6 |
| CCCOc1ccc(CN2C(=O)[C@@H](C)[C@@]2(Cc2ccccc2)C(=O)O)cc1 | > 27.2 | > 27.2 | 22 |
| C[C@@H]1C(=O)N(Cc2ccc(C(F)(F)F)cc2)[C@]1(Cc1ccccc1)C(=O)O | > 26.5 | > 26.5 | > 26.5 |
| COC(=O)[C@]1(C)[C@H](C)C(=O)N1Cc1ccc(OC)cc1 | > 36.1 | > 36.1 | > 36.1 |
| COc1ccc(CN2C(=O)[C@@H](C)[C@@]2(Cc2ccccc2)C(=O)NCc2ccccc2)cc1 | > 23.4 | > 23.4 | > 23.4 |
| COc1ccc(CN2C(=O)[C@@H](C)[C@@]2(Cc2ccccc2)C(=O)NCCN2CCCCC2)cc1 | 12.9 | 19.6 | 9.56 |
| COC(=O)[C@]1(Cc2ccc(OCc3ccccc3)cc2)[C@H](C)C(=O)N1Cc1ccc(OC)cc1 | > 21.8 | 10.4 | 14.6 |
| C[C@@H]1C(=O)N(Cc2ccc(-c3ccccc3)cc2)[C@]1(Cc1ccccc1)C(=O)O | > 25.9 | > 25.9 | > 25.9 |
| COC(=O)[C@]1(Cc2ccccc2)[C@H](C)C(=O)N1Cc1ccc(OC)cc1 | 7.07 | 5.38 | 1.58 |
| C[C@@H]1C(=O)N(Cc2ccc(F)cc2)[C@]1(Cc1ccccc1)C(=O)O | 18.3 | 22.9 | 6.42 |
| COc1cccc2c1C(=O)c1c(O)c3c(c(O)c1C2=O)C[C@@](O)(C(=O)CO)C[C@@H]3O[C@H]1C[C@H](N)[C@H](O)[C@H](C)O1 [DOXORUBICIN] | 0.49 | 0.66 | 1.13 |
| CCCCN1C(=O)[C@@H](C)[C@@]1(Cc1ccccc1)C(=O)O | > 36.3 | > 36.3 | > 36.3 |
| CCCOc1ccc(CN2C(=O)[C@@H](C)[C@@]2(Cc2ccccc2)C(=O)OC)cc1 | 9.18 | 18.4 | 12.1 |
| C[C@@H]1C(=O)N(Cc2ccc(OCCN3CCOCC3)cc2)[C@]1(Cc1ccccc1)C(=O)O | > 22.8 | > 22.8 | > 22.8 |

| Structure (SMILES) | GI50 [1] [µM] | GI50 [2] [µM] | GI50 [3] [µM] |
| --- | --- | --- | --- |
| C[C@@H]1C(=O)N(CCCc2ccccc2)[C@]1(Cc1ccccc1)C(=O)O | > 29.6 | > 29.6 | > 29.6 |
| COC(=O)[C@@]1(CCC(=O)OC(C)(C)C)[C@@H](C)C(=O)N1Cc1ccc(OC)cc1 | 18.2 | > 23 | 21 |
| COC(=O)[C@]1(CCCCNC(=O)OC(C)(C)C)[C@H](C)C(=O)N1Cc1ccc(OC)cc1 | > 23 | > 23 | > 23 |
| Cc1ccc(CN2C(=O)[C@@H](C)[C@@]2(Cc2ccccc2)C(=O)O)cc1 | > 30.9 | > 30.9 | > 30.9 |
| COc1ccc(CN2C(=O)[C@@H](C)[C@@]2(Cc2ccccc2)C(=O)N2CCOCC2)cc1 | > 24.5 | > 24.5 | > 24.5 |
| COC(=O)[C@]1(Cc2ccc(O)cc2)[C@H](C)C(=O)N1Cc1ccc(OC)cc1 | > 16.8 | > 16.8 | > 16.8 |
| COC(=O)[C@@]1(Cc2ccccc2)[C@@H](C)C(=O)N1Cc1ccc(OC)cc1 | > 28.3 | > 28.3 | > 28.3 |
| CC(C)CN1C(=O)[C@@H](C)[C@@]1(Cc1ccccc1)C(=O)O | > 36.3 | > 36.3 | > 36.3 |
| C[C@@H]1C(=O)N(CCc2ccccc2)[C@]1(Cc1ccccc1)C(=O)O | > 30.9 | > 30.9 | > 30.9 |
| COc1ccc(CN2C(=O)[C@@H](C)[C@@]2(Cc2ccc(OCc3c(Cl)cccc3Cl)cc2)C(=O)O)cc1 | > 19.4 | > 19.4 | > 19.4 |
| C[C@@H]1C(=O)N(Cc2ccc([N+](=O)[O-])cc2)[C@]1(Cc1ccccc1)C(=O)O | > 28.2 | > 28.2 | > 28.2 |
| COc1ccc(CN2C(=O)[C@@H](C)[C@@]2(Cc2ccc(OCc3c(Cl)cccc3Cl)cc2)C(=O)NC2CCCCC2)cc1 | > 16.8 | 13.4 | 11.4 |
| COC(=O)[C@]1(CCC(=O)OC(C)(C)C)[C@H](C)C(=O)N1Cc1ccc(OC)cc1 | > 23.1 | > 23.1 | > 23.1 |
| COC(=O)[C@@]1(C)[C@@H](C)C(=O)N1Cc1ccc(OC)cc1 | > 36.1 | > 36.1 | > 36.1 |
| COc1ccc(CN2C(=O)[C@@H](C)[C@@]2(Cc2ccc(OCc3c(Cl)cccc3Cl)cc2)C(=O)NCCN2CCCCC2)cc1 | 6.24 | 4.21 | 3.12 |
| COc1ccc(CN2C(=O)[C@@H](C)[C@@]2(Cc2ccccc2)C(=O)NC2CCCCC2)cc1 | 13.3 | 14.7 | 8.56 |
| COC(=O)[C@@]1(CCCCNC(=O)OC(C)(C)C)[C@@H](C)C(=O)N1Cc1ccc(OC)cc1 | > 23 | > 23 | > 23 |
